Experimental findings from paper PMC8245858 (Acta Pharmaceutica Sinica. B, 2021) are described below.

Data set [1] concerns MGC-803 xenograft. The experiment in a line: Gastric cancer cell line-derived xenograft. The data set is classed as in vivo, nude mice. Particulars: for pathologic examination of heart, liver, spleen, lung and kidney: compared with the saline group, end of treatment. A digest of the protocol: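 Male nude mice (6–8 weeks) get MGC-803 cells subcutaneously in the right flank. Body weight recorded every two days. After final dose, liver, kidney, lung, heart and spleen taken for histopathology.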

Data set [2] is described as follows: Caco-2 permeability assay. The data set is classed as in vitro ADME, human. Particulars: human; for efflux ratio: Caco-2; for Papp: Mean ± RSD, n = 2. In general terms: Caco-2 monolayers are a common model of the intestinal barrier.
The test system of data set [3] is gastric cancer cell lines MGC-803, HGC-27, SGC-7901, MKN-45, AGS and BGC-823. Nature of the data set: Cell proliferation by sulforhodamine B. Particulars: 72 h. Format: cell-based, human. A digest of the protocol:
(§1)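 SRB assay after 72 h exposure. OD read at compound addition (ODstart) is subtracted: relative growth = (ODtreated − ODstart)/(ODcontrol − ODstart); inhibitory rate (%) = (ODcontrol − ODtreated)/(ODcontrol − ODstart) × 100. GI50 obtained per cell line. Mean ± SD (n = 3), three independent experiments, biological duplicates.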

Data set [4] in a line: Metabolic stability in monkey liver microsomes. Format: in vitro ADME.
Data set [5] in a line: Pharmacokinetic parameters in rats. Format: in vivo. Particulars: male, SD, rat, plasma, iv, 20 mg/kg. The procedure, abridged:
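Study run by a contract laboratory in male SD rats, n = 3. Parameters taken from mean plasma concentration–time curves.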

Data set [6] is described as follows: Metabolic stability in mouse liver microsomes. Format: in vitro ADME.
Data set [7] has as its system GES1. The experiment in a line: Cell proliferation by SRB assay, gastric epithelial cell line. Format: cell-based, human. Conditions: 72 h. A digest of the protocol: as §1
For orientation: In SRB staining, fixed cells bind dye roughly in proportion to their protein.

Data set [8] deals with MGC-803 and MKN-45 cells. The experiment in a line: Lipid peroxidation using C11-BODIPY581/591. Particulars: 6 h. The data set is classed as cell-based, human. A digest of the protocol:
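After 6 h exposure in 6-well plates, cells are collected and resuspended in PBS with 2 μmol/L C11-BODIPY581/591 for 30 min at 37 °C, then read by flow cytometry. For MGC-803: three independent experiments with biological duplicates, one-way ANOVA.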

Data set [9] concerns SLC7A11. The experiment in a line: qRT-PCR of SLC7A11 mRNA. Format: cell-based, human. Conditions: MGC-803 and MKN-45 cells, 24 h.
In data set [10] the test system is MGC-803 cells. Nature of the data set: Intracellular ROS, DCFH-DA staining, flow cytometry. The data set is classed as cell-based, human. Conditions: 24 h. The procedure, abridged: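 MGC-803 cells exposed to test compound with or without N-acetylcysteine for 24 h, stained with DCFH-DA and analysed by flow cytometry. Groups compared by two-way ANOVA.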
(In flow cytometry, cells or beads pass a laser one at a time.)

The test system of data set [11] is MGC-803 cells. The experiment in a line: Cell cycle, PI staining and flow cytometry. The data set is classed as cell-based, human. Particulars: MGC-803, 48 h. The procedure, abridged: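 MGC-803 cells exposed to test compound for 48 h, stained with PI and analysed by flow cytometry with quantification. Mean ± SD (n = 3) from three independent experiments with biological duplicates.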

Data set [12] can be described thus: Metabolic stability in human liver microsomes. Format: in vitro ADME.
The nature of data set [13]: Metabolic stability in rat liver microsomes. Format: in vitro ADME.
Data set [14] relates to Caco-2 monolayer. The experiment in a line: Caco-2 permeability assay. Format: in vitro ADME, human. Conditions: from A to B.
In data set [15] the test system is GPX4. The experiment in a line: GPX4 expression in PDX tumor tissues by IHC. Format: in vivo, NOD-SCID mice. Conditions: sensitive PDX models PDX-01, PDX-02 and PDX-03, end of treatment.
Data set [16] has as its system MGC-803 and MKN-45 cells. Nature of the data set: Intracellular ferrous iron. Format: cell-based, human. Conditions: 24 h. A digest of the protocol:
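Cells in 60-mm dishes exposed to test compound for 24 h, alone or with 3-MA. Cells are then collected and homogenised in iron assay buffer, and ferrous iron is measured with a commercial iron assay kit per the maker's protocol. Mean ± SD (n = 3), three independent experiments, biological duplicates.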

For data set [17], the system named is GPX4. The experiment in a line: qRT-PCR of GPX4 mRNA. Particulars: MGC-803 and MKN-45 cells, 24 h. Format: cell-based, human.
Data set [18] in a line: Metabolic stability in dog liver microsomes. Format: in vitro ADME.
[19] abbreviates: Caco-2, Papp (A‒B), direction A‒B.
Setting [20] is: Caco-2, Papp (B‒A), direction B‒A.

As a reminder, the efflux ratio is the permeability from basolateral to apical divided by that in the opposite direction, in the common usage. By Papp is commonly meant the rate of passage across a membrane or cell layer, normalised by area and donor concentration. The half-life is how long it takes for the measured level to halve. As usually defined, the microsomal CLint is a measure of how fast metabolising enzymes remove a compound, apart from limits set by blood flow. What is called GI50 is the concentration that inhibits growth by half. As a reminder, the AUC(0-inf) is the area under the concentration-time curve extrapolated to infinity. Usually AUC(0-t) stands for exposure summed from dosing to a finite time, without extrapolation to infinity. For orientation: Cmax means the maximum level reached in the sampled fluid or tissue. The term MRT last denotes a mean duration of stay, worked out from the concentration-time curve. For orientation: Vd means a proportionality between amount in the body and measured concentration, not a real space.

With `O=c1[nH]cc(F)c(=O)[nH]1` [Compound 5-FU, 5-fluorouracil, reference compound], the “pathologic examination of heart, liver, spleen, lung and kidney” value in data set [1] was “no observed adverse effects”.

Turning to `C[C@H]1O[C@@H](O[C@H]2[C@@H](O)C[C@H](O[C@H]3[C@@H](O)C[C@H](O[C@H]4CC[C@@]5(C)[C@H](CC[C@@H]6[C@@H]5C[C@@H](O)[C@]5(C)[C@@H](C7=CC(=O)OC7)CC[C@]65O)C4)O[C@@H]3C)O[C@@H]2C)C[C@H](O)[C@@H]1O` [Digoxin], in [2], the efflux ratio was 197. Further, the Papp in data set [2] (setting [19]) was determined as 0.13 ± 0.02 ×10⁻⁶ cm/s; in [2] (setting [20]) it was 24.7 ± 0.1 ×10⁻⁶ cm/s.

For `CC(C)Oc1ccc(C(=O)Cn2ccnc2)cc1-n1c(CN2CCN(C(=O)COc3ccc(Cl)cc3)CC2)nc2ccccc2c1=O` [IKE, imidazole ketone erastin, reference compound], the “effect on cell growth, compound alone” value in data set [3] (MGC-803 and MKN-45 cells, SRB) is given as “no effect”.

Consider `CC(C)NCC(O)COc1cccc2ccccc12` (centres unmarked) [Propranolol], for which the efflux ratio in data set [2] was found to be 0.7. For the same compound, the values for the Papp in data set [2] (setting [19]) and in data set [2] (setting [20]) were 28.3 ± 0.43 ×10⁻⁶ cm/s and 18.5 ± 0.3 ×10⁻⁶ cm/s, respectively.

In [4], `C=C1C(=O)[C@@]23C(C(=O)C[C@@H]1[C@H]2OC(=O)[C@@H](N)C(C)C)[C@]12CCCC(C)(C)C1C[C@H]3OC2=O` (stereo partly drawn) [a2, (6R,6aR,9S,11bS,14R)-4,4-Dimethyl-8-methylene-7,11,12-trioxododecahydro-1H-6,11b-(epoxymethano)-6a,9-methanocyclohepta[a]naphthalen-14-yl valinate] yielded a half-life at 1 μmol/L of 23.5 min and a microsomal CLint at 1 μmol/L of 148 µL/min/mg. Also, in data set [3] (Homo sapiens), the GI50 fell in the range of 880 to 3330 nM. Also, in data set [5], the AUC(0-inf) stood at 14800 ± 1330 ng·h/mL, the AUC(0-t) is 14800 ± 1320 ng·h/mL, the highest concentration (Cmax) came out at 18300 ± 1420 ng/mL and the MRT last was 92.4 ± 7.8 min. In data set [5], this compound had a distribution volume (Vd) of 7.73 ± 1.46 L/kg and a half-life of 236 ± 28.8 min. In [6], this compound had a half-life at 1 μmol/L of 23.7 min and a microsomal CLint at 1 μmol/L of 146 µL/min/mg. In data set [7], the “GI50 in GES1 relative to gastric cancer cells” value was “at least five-fold higher”. The “lipid ROS production” value in data set [8] is on record as “dose-dependently elevated”. Further, the “mRNA level of SLC7A11” value in [9] is reported as “increased”. In addition, in data set [10], the “level of ROS” value is recorded as “markedly elevated”. The tumor growth result in [1] (5, 10, 20 mg/kg once a day for 21 days, tail vein injection) was “dose- and time-dependently inhibited tumor growth”. Moreover, the “anti-tumor efficacy compared with 5-FU (15 mg/kg)” value in data set [1] (a2 at 10 or 20 mg/kg, once a day for 21 days) was “more potent than that of the positive control drug 5-FU”. The “pathologic examination of heart, liver, spleen, lung and kidney” value in data set [1] is listed as “no observed adverse effects”. Further, in data set [1] (once a day for 21 days, compared to 5-FU), the “effect on mouse body weight” value was “fewer effect”. Moreover, in data set [11], the “cell population in the G2/M phase” value is reported as “significantly increased”. In data set [12], this compound yielded a half-life at 1 μmol/L of 34.9 min and a microsomal CLint at 1 μmol/L of 99.4 µL/min/mg. In data set [13], this compound yielded a half-life at 1 μmol/L of 31.2 min and a microsomal CLint at 1 μmol/L of 111 µL/min/mg. In addition, the efflux ratio in data set [2] was 0.2. In addition, in data set [2] (setting [19]), the Papp came to 16.1 ± 1.01 ×10⁻⁶ cm/s. The same compound returned a Papp in data set [2] (setting [20]) of 3.3 ± 0.3 ×10⁻⁶ cm/s. Moreover, the “permeability class against the Caco-2 monolayer” value in data set [14] is on record as “moderately permeable compound”. The “expression of GPX4 in tumor tissues” value in [15] is reported as “decreased expression of GPX4”. The ferrous iron accumulation entry in data set [16] is “significantly increased”. The “mRNA level of GPX4” value in data set [17] is listed as “dose-dependently reduced”. In data set [18], this compound displayed a half-life at 1 μmol/L of 32.2 min and a microsomal CLint at 1 μmol/L of 108 µL/min/mg.
